OX1R antag-1: OX1R (HCRTR1) antagonists, primary screen, fluorescence, CHO/OX1R cells, Fluo-8 calcium, orexin A | Orexin/Hypocretin receptor type 1 (Homo sapiens), O43613 | Fluo-8 calcium fluorescence | inhibition, % at 5 µM | 0.43% of 330,000 active | AID 434989, 2010;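 active = inhibition above its plate's threshold, mean inhibition of all tested compounds on the plate plus 3 SD, cut at about 37% in these data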
Target sequence (O43613 whole entry, looked up): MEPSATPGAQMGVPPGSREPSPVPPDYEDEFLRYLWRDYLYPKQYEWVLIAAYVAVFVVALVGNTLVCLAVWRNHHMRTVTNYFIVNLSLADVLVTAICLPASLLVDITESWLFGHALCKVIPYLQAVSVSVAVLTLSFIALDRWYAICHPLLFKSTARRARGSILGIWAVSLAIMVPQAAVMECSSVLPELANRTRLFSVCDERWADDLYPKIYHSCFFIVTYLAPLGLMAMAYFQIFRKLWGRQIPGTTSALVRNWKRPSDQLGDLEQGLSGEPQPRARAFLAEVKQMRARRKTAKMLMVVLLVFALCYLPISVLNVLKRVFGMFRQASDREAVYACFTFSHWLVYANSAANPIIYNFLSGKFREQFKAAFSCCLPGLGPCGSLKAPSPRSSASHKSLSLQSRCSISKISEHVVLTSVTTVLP
CHO parental Ca: ATP-evoked calcium signal inhibitors, parental CHO, primary screen, counter-screen for OX1R antagonist project, cell-based, fluorescence, Fluo-8 calcium dye | AID 463079, 2010 | inhibition, % at 5.6 µM | parental CHO-K1, ATP-induced calcium, Fluo-8 fluorescence | 0.63% of 330,000 active;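 active = inhibition above that plate's mean sample inhibition plus 3 SD, cut at about 26% in these data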
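Test system: untransfected parental CHO cell line. Compound: one dose, 5.6 µM nominal. Detection: intracellular calcium via Fluo-8 no-wash fluorescent dye. Measure: % inhibition. Benchmarks: ATP-challenged DMSO wells low, unchallenged DMSO wells high.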
GPR7 antag: GPR7 receptor antagonists, primary screen, cell-based, fluorescence, single concentration; Neuropeptides B/W receptor type 1 (Homo sapiens), P48145; GPR7-expressing cells, fluorescence antagonist assay; inhibition, % at 4.4 µM; 1.1% of 290,000 active; AID 1861, 2009; in the data active = inhibition above about 16%, passing the limit was not always enough;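 also: cells stimulated with the agonist NPW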
TAAR1 ag: human TAAR1 agonists, primary screen, Fluo-8 calcium fluorescence, CHO RD-HGA16 cells. Trace amine-associated receptor 1 (Homo sapiens), Q96RJ0. vehicle wells 0%, saturating PEA agonist 100%. activation, % at 3 µM. 0.99% of 360,000 active. AID 624467, 2012;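 active = activation above the mean activation of all test compounds in the run plus 3 SD, cut at about 38% in these data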
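System: CHO-derived RD-HGA16 cells with stable Gα16 and human TAAR1 / Times: 17-24 h plating, Fluo-8 75 min 37 °C, 30 min RT / Technique: calcium-sensitive Fluo-8 signal, excitation 470-495, emission 515-575 nm / Measure: % activation relative to PEA EC100 response / Benchmarks: DMSO and PEA EC100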
OX1R antag-2: antagonists of human orexin 1 receptor (OX1R) | Orexin/Hypocretin receptor type 1 (Homo sapiens), O43613 | OX1R-expressing cells, FRET antagonist read-out | inhibition, % at 6.6 µM | 1.8% of 330,000 active | AID 485270, 2010; in the data active = inhibition mostly above about 38%, no sharp cut-off; inactive = mostly below about 40%
TAAR1 antag: human TAAR1 antagonists, primary screen, Fluo-8 calcium fluorescence, CHO RD-HGA16 cells. antagonist. Trace amine-associated receptor 1 (Homo sapiens), Q96RJ0. AID 624466, 2012. inhibition, % at 3 µM. 1.5% of 360,000 active;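 active = inhibition above a per-plate cutoff, the mean inhibition of test compounds on that plate plus 3 SD, cut at about 49% in these data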
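Assay system: RD-HGA16 CHO cells with stable hTAAR1 and Gα16 / Reagent: EC80 β-phenethylamine stimulus / Doses: 3 µM, single point / Timing: dye loading 75 min at 37 °C, then 30 min room temperature / Measured by: Fluo-8 intracellular calcium dye fluorescence, real-time kinetic reads / Controls: vehicle wells and EC80 agonist wells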
Large screens that a line does not name were inactive. Only some compounds are listed: those with a hit (about 4.6% of all), similar ones and a draw of the others.

N#CCCN(Cc1ccccc1)C(CCc1ccccc1)C(=O)NC1CCCCC1 (stereo not drawn)	none (no result: OX1R antag-1, CHO parental Ca, GPR7 antag, OX1R antag-2)
N#C/C(=C\c1ccc(Cl)s1)C(=O)N1CCN(c2ccccc2)CC1	none
CCNC(=O)C1(C)CCCN1C(=O)c1ccc2c(c1)OCO2 (stereo not drawn)	none (no result: OX1R antag-1, CHO parental Ca, GPR7 antag, OX1R antag-2)
Nc1nc2c(s1)COc1ccccc1-2	none
Cc1ccc2[nH]c(O)c(N=NC(N)=S)c2c1	none
CC(=O)Nc1cccc(C(=O)/C=C/c2ccc(Br)cc2)c1	GPR7 antag 20
CC1Sc2ccc(S(=O)(=O)N3CCC(C(=O)N4CCN(C)CC4)CC3)cc2NC1=O (stereo not drawn)	none
Cn1ccsc1=NC(=O)c1ccc([N+](=O)[O-])o1	OX1R antag-2 105.2
Cc1cc(NS(=O)(=O)c2ccc(Nc3nc(-c4sc(C)nc4C)cs3)cc2)no1	none (no result: OX1R antag-1, CHO parental Ca, TAAR1 ag, OX1R antag-2, TAAR1 antag)
Cc1ccc2cc(C3C(C#N)=C(N)Oc4c3ccc3cccnc43)c(=O)[nH]c2c1 (stereo not drawn)	OX1R antag-2 45 (no result: TAAR1 ag, TAAR1 antag)
COC(=O)c1cc2c(ccn2-c2ccc(F)cc2)n1CC(C)C	TAAR1 ag 44
CCOc1ccccc1NC(=O)C(Sc1ccccc1)c1ccccc1 (stereo not drawn)	OX1R antag-1 59, CHO parental Ca 57, TAAR1 antag 57
CCN(CC)S(=O)(=O)c1cccc(C(=O)OCC(=O)N2CC(=O)Nc3ccccc32)c1	none
O=C(O)c1ccc(COc2ccc3ccccc3c2/C=C2/NC(=O)N(Cc3ccc(F)cc3)C2=O)cc1	TAAR1 antag 56 (no result: OX1R antag-1, CHO parental Ca, OX1R antag-2)
CN(C)c1ccc(C(C(=O)NCC2CCCO2)N(C(=O)c2snc(C(N)=O)c2N)c2ccccc2)cc1 (stereo not drawn)	TAAR1 antag 52
Cc1nc(CSc2ccc(Br)cc2)cs1	none
CS(=O)(=O)C1=NSC2=NC(=O)/C(=C\c3cccn3-c3ccccc3Cl)C(=N)N21	OX1R antag-2 64
CCc1ccccc1N(C(=O)c1snc(C(N)=O)c1N)C(C(=O)NCC1CCCO1)c1ccc(N(C)C)cc1 (stereo not drawn)	none (no result: OX1R antag-1, CHO parental Ca, OX1R antag-2)
CCC(C(=O)NCCC(C)C)n1ccc2cc(S(=O)(=O)N3CCCCC3)ccc21 (stereo not drawn)	CHO parental Ca 53 (no result: TAAR1 ag, TAAR1 antag)
COC(=O)c1cc2c(ccn2-c2ccc(F)cc2)n1C(C)C	TAAR1 ag 39
Oc1ccccc1C(=S)N1CCN(C(=S)c2ccccc2O)CC1	none
CC(=O)Nc1ccc(NC(=O)C2CCCCN2S(=O)(=O)c2ccc(C(C)(C)C)cc2)cc1 (stereo not drawn)	TAAR1 antag 55
Cc1cc(NC(=O)c2cc([N+](=O)[O-])cc([N+](=O)[O-])c2)no1	OX1R antag-2 57.0
Cc1cc(-c2cc(NC(=O)Cc3c(C)[nH]c4ccccc34)ccc2Nc2cccnc2)ccc1F	none (no result: OX1R antag-1, CHO parental Ca, GPR7 antag, OX1R antag-2)
COc1ccc([N+](=O)[O-])cc1NC(=O)CSc1ccc2ccccc2c1	OX1R antag-2 61
COc1ccc(OC)c(Nc2ccc(C(=O)O)cc2[N+](=O)[O-])c1	none
COc1cccc2c1C(=O)c1c(O)c3c(c(O)c1C2=O)C[C@@](O)(C(=O)CO)C[C@@H]3OC1CC(N)C(O)C(C)O1 (stereo partly drawn)	none (no result: OX1R antag-1, CHO parental Ca, GPR7 antag, OX1R antag-2)
Cc1c(CN2CCC(n3nccc3NC(=O)C3CCOC3)CC2)[nH]c2ccccc12 (stereo not drawn)	none (no result: OX1R antag-1, CHO parental Ca, OX1R antag-2)
CCOC(=O)N1CCC(NC(=O)c2oc3c(F)cccc3c2C)CC1	none
CCc1ccccc1NC(=O)CSc1ncn[nH]1	none
Cc1cc2c(NCCc3ccccc3)ncnc2s1	OX1R antag-1 49, CHO parental Ca 64, OX1R antag-2 54
COc1ccc(CCNC(=O)c2oc3ccccc3c2C)cc1	none (no result: GPR7 antag)
COc1ccccc1NC(=O)N1CCN(c2ccc(F)cc2)CC1	none
Cc1cc(Nc2ccccc2)nc(N2CCOCC2)n1	TAAR1 ag 41
COc1ccc(C(=O)c2oc3ccccc3c2N)cc1	none
CSc1nnc(N2C(=O)C(O)=C(C(=O)c3ccco3)C2c2cccc(Cl)c2)s1 (stereo not drawn)	OX1R antag-1 49.2, CHO parental Ca 33.1
Cc1n[nH]c(C)c1S(=O)(=O)N(CC(=O)N1CCc2ccccc21)c1ccc(C(C)C)cc1	none
Cc1cc(C)n2nc(SCC(=O)Nc3ccc(F)cc3[N+](=O)[O-])nc2n1	OX1R antag-2 28.6 (no result: GPR7 antag)
C=CCC[C@@H](Cc1ccc(F)cc1)C(=O)OC[C@H](C)NC(=O)[C@@H](CC=C)CC(=O)N(CCO)Cc1ccccc1	none (no result: GPR7 antag)
COc1ccc(Nc2ccc(C(=O)O)cc2[N+](=O)[O-])cc1	OX1R antag-2 55
CCCCN(C(=O)c1ccc([N+](=O)[O-])s1)c1c(N)n(CC(C)C)c(=O)[nH]c1=O	none (no result: GPR7 antag)
Cc1ccc(CCNC(=O)c2nc(CS(=O)(=O)c3ccc(Cl)cc3)no2)cc1	TAAR1 antag 57
CSc1ccc(Cn2c(C)c(C(=O)NCc3ccccc3C(F)(F)F)sc2=O)cc1	TAAR1 antag 52 (no result: OX1R antag-1, CHO parental Ca, GPR7 antag, OX1R antag-2)
COC(=O)c1cn(NC(=O)Cc2ccc(OC)c(OC)c2)c(=O)c2ccccc12	OX1R antag-2 47.8
c1ccc(C[C@H]2CNCCN2CCc2cccc3ccccc23)cc1	none (no result: GPR7 antag)
O=S(=O)(NCc1csc(-c2cccnc2)n1)c1ccc(F)cc1	none
O=C(/C=C/c1cccs1)c1ccc(N2CCOCC2)cc1	OX1R antag-2 65
CCC(C)NC(=O)COC(=O)c1cc([N+](=O)[O-])ccc1Sc1nc(C)cs1 (stereo not drawn)	OX1R antag-2 54
C#CCOCCOCCOCCNc1nc(N2CCN(C(=O)CCCCCCCCCCNC(=O)[C@H]([C@@H](C)CC)n3cc(CCCCCN)nn3)CC2)nc(N2CCN(C(=O)CCCCCCCCCCNC(=O)[C@@H]([C@H](C)CC)n3cc(CCCCCN)nn3)CC2)n1	CHO parental Ca 78.6 (no result: GPR7 antag, TAAR1 ag, TAAR1 antag)
CCc1ccc(-c2nc(CS(=O)CC(=O)NCc3ccc4c(c3)OCO4)c(C)o2)cc1 (stereo not drawn)	none
O=C1c2ccccc2C(=O)N1Nc1ccc([N+](=O)[O-])cc1[N+](=O)[O-]	OX1R antag-2 68
CN(CC(=O)Nc1ccccc1Br)C(=O)COc1ccc2ccccc2c1	OX1R antag-2 40.8 (no result: GPR7 antag)
O=C(N/N=C/c1ccc([N+](=O)[O-])cc1)c1cccc(N2CCCC2=O)c1	OX1R antag-2 76
CC(CNC(=O)Cn1ccc2cc(S(=O)(=O)N3CCCC3)ccc21)c1ccccc1 (stereo not drawn)	OX1R antag-2 43
CC(=O)c1sc(NC(=O)C2CCCN2S(=O)(=O)c2ccccc2F)nc1C (stereo not drawn)	OX1R antag-2 37.0 (no result: GPR7 antag)
C/C(N)=C(/C#N)C(=O)COC(=O)c1cc(-c2ccc(Br)cc2)nc2ccccc12	none
CC(=O)Nc1ccc([N+](=O)[O-])cn1	OX1R antag-2 76
CC(C)CC(=O)N=Nc1c(O)[nH]c2ccccc12	OX1R antag-2 53.5

From PubChem
